Structures are written as SMILES. The source made the active and inactive calls. Where only a bound is given, the exact number is not on record here.

In data set [1] the test system is Lipid bilayer. Nature of the data set: Binding affinity to DPPC liposomes assessed as induction of chloride ion efflux at 35 to 45 degC after 250 secs by fluorimetric analysis. The conditions noted are these: Microsome. Put shortly: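 Lucigenin-loaded (2 mM) DPPC LUVs (100 nm extruded) containing 100 mM NaCl and 10 mM sodium phosphate pH 6.4, external dye removed by gel filtration. Vesicles diluted into 2.5 mL stirred phosphate buffer at 35, 40 or 45°C. Transporter in MeOH added at t = 50 s to 10 mol% relative to lipid; Triton X-100 lysis at 300 s. Fluorescence ex 372/em 503 nm. Average of three runs.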

Data set [2] relates to Escherichia coli. Nature of the data set: Induction of membrane permeabilization in Escherichia coli SK037 expressing TolC mutant at 40 times MIC after 2 hrs by diSC25 dye-based fluorescence assay. The data set is classed as functional, organism-based. The gist of the method:
(§1)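 E. coli SK037 grown overnight in LB at 37°C, washed in 5 mM HEPES pH 7.3 with 20 mM glucose and diluted to A600 0.15. diSC25 (1 µM final) equilibrated 1 h at 37°C to a stable baseline. Compound in DMSO added to 0.4 mM or 1 mM final. Fluorescence ex 600/em 660 nm followed ~2 h with stirring at 37°C.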

For data set [3], the system named is Escherichia coli. Nature of the data set: Induction of membrane depolarization in Escherichia coli SK037 expressing TolC mutant at 40 times MIC after 2 hrs by diSC25 dye-based fluorescence assay. In kind it is functional, organism-based. Put shortly:
as §1

In data set [4] the test system is Escherichia coli. Briefly: Antibacterial activity against Escherichia coli SK037 expressing TolC mutant assessed as change in cell morphology and membrane damage after 12 to 24 hrs by field emission scanning electron microscopic analysis. The data set is classed as functional, organism-based. Put shortly: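 E. coli SK037 grown in LB, washed three times, resuspended in 10 mM PBS pH 7.4 and diluted to A600 1.20 (9 x 10^8 CFU/mL). Cells exposed to 0.04 mM or 0.08 mM compound (added in DMSO) on poly-lysine-coated glass slides at 37°C for 12 h or 24 h. Fixed with 2.5% glutaraldehyde, stained with 1% OsO4, ethanol-dehydrated, critical-point dried, carbon-coated, imaged by field emission SEM.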

Data set [5] in a line: Binding affinity to egg yolk phosphotidylcholine liposomes assessed as induction of chloride ion efflux after 250 secs by fluorimetric analysis relative to lipid. The gist of the method: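 EYPC LUVs (100 nm extruded) loaded with 2 mM lucigenin, 100 mM NaCl and 10 mM sodium phosphate pH 6.4. Liposomes are suspended in NaNO3 buffer at 37 °C. Transporter in MeOH, at various concentrations, is added at 50 s and Triton X-100 lysis at 300 s. Chloride efflux is read as lucigenin fluorescence (ex 372, em 503 nm). Traces are averaged over triplicates.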

Data set [6] has as its system Escherichia coli. Briefly: Antibacterial activity against wild type Escherichia coli DH5alpha measured for 24 hrs. The data set is classed as functional, DH5[alpha]. Put shortly: (§2)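 Broth microdilution in LB at 37°C. Overnight precultures regrown to OD600 0.5, then diluted to OD600 0.1. Compound added in DMSO, final DMSO max 2.5% (v/v). Plates stirred; OD600 read at 0, 4, 8 and 24 h. MIC taken as lowest concentration with no detectable growth. Triplicates from independent cultures.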

Data set [7] has as its system Escherichia coli. Nature of the data set: Antibacterial activity against Escherichia coli SK037 expressing TolC mutant measured for 24 hrs. In kind it is functional. The gist of the method:
as §2

Data set [8] concerns Bacillus thuringiensis. Briefly: Antibacterial activity against Bacillus thuringiensis HD73 measured for 24 hrs. In kind it is functional. The gist of the method: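 Broth microdilution in LB. Overnight 37 °C preculture, regrown to OD600 0.5, diluted to OD600 0.1. Wells hold culture plus compound in DMSO (DMSO max 2.5% v/v final). Incubated at 37 °C with stirring, OD600 read at 0, 4, 8 and 24 h. MIC is the lowest concentration with no detectable growth. Triplicates from independent cultures.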

A short description of data set [9]: Induction of nitrate anions efflux in chloroform phase at 1 mM by fluorescence-based U-tube method. The data set is classed as physicochemical. The conditions noted are these: 1000 µM. Put shortly: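 U-tube: 10 mL chloroform containing 1 mM ionophore separates 5 mL of 0.1 mM aqueous lucigenin (donor arm) from 5 mL water (receiving arm). Lucigenin fluorescence in the receiving phase is monitored at ex 372 and em 503 nm. Neat chloroform serves as control.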

For data set [10], the system named is Escherichia coli. Briefly: Ratio of MIC for wild type Escherichia coli DH5alpha to MIC for Escherichia coli SK037 expressing TolC mutant. In kind it is functional.
Data set [11] in a line: Hemolytic activity in human RBC at 25 uM after 1 hr relative to control. Conditions: red blood cells (RBC), read-out: Activity. The data set is classed as ADME, cell-based, Erythrocyte. Put shortly: (§3)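 Human type O erythrocytes are washed in PBS and used at 2% v/v. Two-fold serial dilutions in DMSO are added, then incubated for 1 or 24 h at 37 °C with gentle shaking. After centrifugation at 2000g, hemoglobin release is read as supernatant A405. It is normalized to PBS (0%) and 0.5% Triton X-100 (100%). Mean of three experiments.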

A short description of data set [12]: Hemolytic activity in human RBC at 25 uM after 24 hrs relative to control. The data set is classed as cell-based, Erythrocyte. The conditions noted are these: red blood cells (RBC), read-out: Activity. Put shortly:
as §3

The mark [13] stands for this setting: Escherichia coli, DH5[alpha], 24 h, read-out: MIC.
[14] abbreviates: Escherichia coli, SK037, 24 h, read-out: MIC.
Where [15] appears, read: Bacillus thuringiensis, HD73, 24 h, read-out: MIC.

As to `C(#Cc1ccc(C[n+]2cn(Cc3cccc(Cn4c[n+](Cc5ccc(C#Cc6ccccc6)cc5)c5ccccc54)n3)c3ccccc32)cc1)c1ccccc1`, the outcome in [1], in data set [2] and in [3] was Active. Also, the Activity entry in data set [4] was “Dose-dependent effect”.

Regarding `C(#Cc1ccc(Cn2c[n+](Cc3ccc(C#Cc4ccccc4)cc3)c3ccccc32)cc1)c1ccccc1.O=S(=O)([N-]S(=O)(=O)C(F)(F)F)C(F)(F)F` [listing 1 of 2 here], in data set [2], the result was Active.

`C(#Cc1ccc(C[n+]2cn(-c3cccc(-n4c[n+](Cc5ccc(C#Cc6ccccc6)cc5)c5ccccc54)n3)c3ccccc32)cc1)c1ccccc1.[Br-].[Br-]`: the EC50 in data set [5] worked out at 24 mol%. The results for the MIC in data set [6] (setting [13]), in [7] (setting [14]) and in data set [8] (setting [15]) were over 100 µM, over 100 µM and 10 µM, respectively.

Regarding `C(#Cc1ccc(C[n+]2cn(Cc3cccc(Cn4c[n+](Cc5ccc(C#Cc6ccccc6)cc5)c5ccccc54)n3)c3ccccc32)cc1)c1ccccc1.O=S(=O)([N-]S(=O)(=O)C(F)(F)F)C(F)(F)F.O=S(=O)([N-]S(=O)(=O)C(F)(F)F)C(F)(F)F` [listing 1 of 2 here], in data set [5], the EC50 was 5.6 mol%. Further, the Activity result in data set [9] was “Not Active”. Moreover, the results for the minimal inhibitory concentration (MIC) in data set [6] (setting [13]), in data set [7] (setting [14]) and in [8] (setting [15]) were 50 µM, 10 µM and 10 µM, respectively. Further, in data set [10], the Ratio was found to be 2.5.

`C(#Cc1ccc(C[n+]2cn(-c3cccc(-n4c[n+](Cc5ccc(C#Cc6ccccc6)cc5)c5ccccc54)n3)c3ccccc32)cc1)c1ccccc1.O=S(=O)([O-])C(F)(F)F.O=S(=O)([O-])C(F)(F)F`: the EC50 in data set [5] is 12 mol%. In addition, the minimal inhibitory concentration (MIC) (usually the smallest concentration in the dilution series that meets the test's criterion for growth inhibition) in [6] is over 100 µM; in data set [8], 10 µM.

On to `C(#Cc1ccc(Cn2c[n+](Cc3ccc(C#Cc4ccccc4)cc3)c3ccccc32)cc1)c1ccccc1.O=S(=O)([N-]S(=O)(=O)C(F)(F)F)C(F)(F)F` [listing 2 of 2 here], for which the EC50 in data set [5] came out at 5.8 mol%. In addition, the figures for the MIC in data set [6] (setting [13]), in data set [7] (setting [14]) and in data set [8] (setting [15]) were over 100 µM, 25 µM and 10 µM, respectively. Moreover, in data set [10], the Ratio is on record as 2.5.

Take `C(#Cc1ccc(C[n+]2cn(Cc3cccc(Cn4c[n+](Cc5ccc(C#Cc6ccccc6)cc5)c5ccccc54)n3)c3ccccc32)cc1)c1ccccc1.[Br-].[Br-]`: the EC50 in data set [5] is recorded as 14 mol%. The Activity result in [9] is listed as “Not Active”. Further, the MIC in data set [6] came to 100 µM; in data set [7] (setting [14]), 10 µM; in [8], 10 µM. Further, the Ratio in [10] is 10.

As to `C(#Cc1ccc(Cn2c[n+](Cc3ccc(C#Cc4ccccc4)cc3)c3ccccc32)cc1)c1ccccc1.[Br-]`, in [5], the EC50 is reported as 14.8 mol%. Besides, the MIC in [6] (setting [13]) was over 100 µM; in data set [7] (setting [14]), over 100 µM; in data set [8] (setting [15]) it was 10 µM.

As for `C(#Cc1ccc(C[n+]2cn(-c3cccc(-n4c[n+](Cc5ccc(C#Cc6ccccc6)cc5)c5ccccc54)n3)c3ccccc32)cc1)c1ccccc1.O=S(=O)([N-]S(=O)(=O)C(F)(F)F)C(F)(F)F.O=S(=O)([N-]S(=O)(=O)C(F)(F)F)C(F)(F)F`, the EC50 in [5] is on record as 6.9 mol%. Besides, the MIC in data set [6] (setting [13]) was over 100 µM; in data set [7] (setting [14]) it was over 100 µM; in data set [8] (setting [15]), 10 µM.

As for `C(#Cc1ccc(C[n+]2cn(Cc3cccc(Cn4c[n+](Cc5ccc(C#Cc6ccccc6)cc5)c5ccccc54)n3)c3ccccc32)cc1)c1ccccc1.O=S(=O)([O-])C(F)(F)F.O=S(=O)([O-])C(F)(F)F`, in [5], the EC50 is 0.46 mol%. Moreover, the outcome in data set [9] was Active. In addition, the MIC in data set [6] was found to be 25 µM; in data set [7] it was 10 µM; in [8] it was 2 µM. The Ratio in [10] stood at 2.5. In [11], the hemolysis at 1 h, 25 µM was under 10%. Besides, in data set [12], the hemolysis at 24 h, 25 µM turned out to be 10%.

As for `C(#Cc1ccc(C[n+]2cn(Cc3cccc(Cn4c[n+](Cc5ccc(C#Cc6ccccc6)cc5)c5ccccc54)n3)c3ccccc32)cc1)c1ccccc1.O=S(=O)([N-]S(=O)(=O)C(F)(F)F)C(F)(F)F.O=S(=O)([N-]S(=O)(=O)C(F)(F)F)C(F)(F)F` [listing 2 of 2 here], the outcome in [1], in data set [2] and in [3] was Active.

Values taken from ChEMBL document CHEMBL3414436, “Strong antibacterial properties of anion transporters: a result of depolarization and weakening of the bacterial membrane” (J Med Chem, 2015).
